In ChEMBL document CHEMBL1126247, “Iodoaminopotentidine and related compounds: a new class of ligands with high affinity and selectivity for the histamine H2 receptor” (J Med Chem, 1992):

Columns and labels:
[1] = molecular target: Histamine H2 receptor (Cavia porcellus) (UniProt P47747); assay: Histamine H2 receptor antagonism at a concentration of 1 umolar on the isolated guinea pig right atrium.; format: functional, tissue-based; conditions: Cardiac atrium
[2] = molecular target: Histamine H2 receptor (Cavia porcellus) (UniProt P47747); assay: Inhibition of the positive chronotropic response (histamine H2 receptor antagonism) of guinea pig right atrium relative to cimetidine.; format: functional, tissue-based; conditions: Cardiac atrium
Histamine H2 receptor [3] = molecular target: T1, Histamine H2 receptor (Cavia porcellus, UniProt P47747); assay: Inhibition of [125I]APT binding to histamine H2 receptor in guinea pig cerebral membranes.; format: cell membranes
In short: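 Striatal membranes from male Hartley guinea pigs (200-300 g) in 50 mM sodium/potassium phosphate, pH 7.5, with 0.1% gelatin. Membranes incubated with 125I-APT 120 min at 25 °C, in triplicate. Stopped with cold buffer containing 0.1% BSA, then filtered on polyethylenimine-treated glass-fiber filters and γ-counted. […] Azido compounds handled under dim light.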

[4] = Inhibition of the positive chronotropic response (H2-antagonism) of guinea pig right atrium relative to cimetidine.; format: functional, Cavia porcellus, Cardiac atrium
Histamine H2 receptor [5] = molecular target: T1, Histamine H2 receptor; assay: Histamine H2 receptor antagonistic activity on the isolated guinea pig right atrium.; conditions: read-out: pA2 (converted)
[6] = molecular target: Histamine H2 receptor (Cavia porcellus) (UniProt P47747); assay: Histamine H2 receptor antagonistic activity at a concentration of 0.3 uM on the isolated guinea pig right atrium; format: functional, tissue-based; conditions: Cardiac atrium
[7] = molecular target: Histamine H2 receptor (Cavia porcellus) (UniProt P47747); assay: Histamine H2 receptor antagonistic activity at a concentration of 0.3 and 1 uM on the isolated guinea pig right atrium.; format: functional, tissue-based; conditions: Cardiac atrium
[8] = molecular target: Serotonin 2 (5-HT2) receptor (Rattus norvegicus) (UniProt P30994+P08909+P14842); assay: 5-hydroxytryptamine 2 receptor antagonistic activity at concentrations of3,10 and 30 uM on the rat tail artery.; format: functional, tissue-based
In short: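 Endothelium-denuded ventral tail artery segments from male Wistar rats (280-350 g), resting force 5 mN, 120 min equilibration with one 1 μM 5-HT priming. Two to three cumulative 5-HT (0.01-10 μM) curves per preparation.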

[9] = molecular target: Adrenergic receptor alpha-1 (Rattus norvegicus) (UniProt P15823+P23944+P43140); assay: Alpha-1 adrenergic receptor antagonistic activity at concentrations of 3,10,30and 100 uM on the rat aorta.; format: functional
In short: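 Endothelium-denuded thoracic aortic rings from the same rats, mounted isometrically, resting force 20 mN. Equilibration 140 min with two primings of 0.1 μM (R)-phenylephrine. Cumulative (R)-phenylephrine (0.003-10 μM) curves recorded with 1 μM (±)-propranolol present.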

[10] = molecular target: Beta-1 adrenergic receptor (Cavia porcellus) (UniProt B0FL73); assay: Beta-1 Adrenergic receptor antagonistic activity at concentrations of 10 and 30 uM on the isolated guinea pig right atrium.; format: functional, tissue-based; conditions: Cardiac atrium
In short: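 Spontaneously beating guinea pig right atrium, isometric recording of chronotropic response. Cumulative isoprenaline (0.1-30 nM) curves as reference agonist. Incubation handled as in the H2 protocol. pK_B = -log[antagonist] + log(concentration ratio - 1).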

[11] = molecular target: Histamine H1 receptor (Cavia porcellus) (UniProt P31389); assay: Histamine H1 receptor antagonistic activity at concentrations of 3 and 10 uM on the isolated guinea pig iluem.; format: functional
In short: (§1)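 Whole proximal guinea pig ileum segments in Tyrode's solution gassed with 95% O2/5% CO2, isotonic recording at 10 mN load. Cumulative histamine (0.01-3 μM) curves. Antagonist applied 10 min before the curve. pK_B from concentration ratio, or pA2 by Schild plot.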

[12] = molecular target: Histamine H2 receptor (Cavia porcellus) (UniProt P47747); assay: Histamine H2 receptor antagonistic activity on the isolated guinea pig right atrium determined by Schild plot.; format: functional, tissue-based; conditions: Cardiac atrium
[13] = molecular target: Histamine H2 receptor (Cavia porcellus) (UniProt P47747); assay: Histamine H2 receptor antagonistic activity at concentrations of 0.3,1 and 3 uM on the isolated guinea pig right atrium.; format: functional, tissue-based; conditions: Cardiac atrium
[14] = molecular target: Muscarinic acetylcholine receptor M3 (Cavia porcellus) (UniProt Q8VH26); assay: muscarinic acetylcholine receptor M3 antagonistic activity at concentrations of 3 and 10 uM on the isolated guinea pig iluem.; format: functional
In short: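 Guinea pig proximal ileum, isotonic recording under a 10 mN load in gassed Tyrode's solution. Cumulative carbachol (3-300 nM) curves as reference agonist. Antagonist incubated 10 min. pK_B calculated from concentration ratio, or pA2 by Schild plot.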

Histamine H2 receptor [15] = molecular target: T1, Histamine H2 receptor; assay: Inhibition of [125I]APT binding to H2 receptors in guinea pig cerebral membranes.; format: cell membranes
In short: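 Striatal membranes from male Hartley guinea pigs (200-300 g) in 50 mM sodium/potassium phosphate, pH 7.5, with 0.1% gelatin. Stopped with cold buffer containing 0.1% BSA, then filtered on polyethylenimine-treated glass-fiber filters and γ-counted. Azido compounds handled under dim light.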

[16] = molecular target: Histamine H2 receptor (Cavia porcellus) (UniProt P47747); assay: Potency to inhibit the positive chronotropic response (H2-antagonism) of guinea pig right atrium relative to cimetidine.; format: functional, tissue-based; conditions: Cardiac atrium
[17] = molecular target: Muscarinic acetylcholine receptor M3 (Cavia porcellus) (UniProt Q8VH26)
[18] = molecular target: Histamine H1 receptor (Cavia porcellus) (UniProt P31389)
[19] = molecular target: Histamine H2 receptor (Cavia porcellus) (UniProt P47747); assay: Histamine H2 receptor antagonistic activity at a concentration of 0.3 and 0.1 uM on the isolated guinea pig right atrium.; format: functional, tissue-based; conditions: Cardiac atrium
Histamine H1 receptor = Histamine H1 receptor (Cavia porcellus, UniProt P31389); assay: Histamine H1 receptor antagonistic activity on the isolated guinea pig ileum determined by Schild plot.; format: functional, tissue-based; conditions: read-out: pA2 (converted); in short: as §1
[20] = molecular target: Histamine H2 receptor (Cavia porcellus) (UniProt P47747); conditions: Cardiac atrium, 10 uM

Histamine H2 receptor (Cavia porcellus), sequence (P47747 whole entry): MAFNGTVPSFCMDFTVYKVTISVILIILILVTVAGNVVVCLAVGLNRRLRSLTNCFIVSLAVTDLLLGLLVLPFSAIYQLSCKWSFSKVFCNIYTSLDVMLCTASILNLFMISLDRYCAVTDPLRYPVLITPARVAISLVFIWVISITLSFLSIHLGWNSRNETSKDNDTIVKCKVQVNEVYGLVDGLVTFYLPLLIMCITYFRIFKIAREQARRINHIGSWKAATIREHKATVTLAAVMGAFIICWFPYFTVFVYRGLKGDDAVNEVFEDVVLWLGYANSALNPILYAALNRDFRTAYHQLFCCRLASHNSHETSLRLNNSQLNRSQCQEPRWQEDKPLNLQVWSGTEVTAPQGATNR
T1 sequence (P47747 whole entry): as above
Histamine H1 receptor (Cavia porcellus), sequence (P31389 whole entry): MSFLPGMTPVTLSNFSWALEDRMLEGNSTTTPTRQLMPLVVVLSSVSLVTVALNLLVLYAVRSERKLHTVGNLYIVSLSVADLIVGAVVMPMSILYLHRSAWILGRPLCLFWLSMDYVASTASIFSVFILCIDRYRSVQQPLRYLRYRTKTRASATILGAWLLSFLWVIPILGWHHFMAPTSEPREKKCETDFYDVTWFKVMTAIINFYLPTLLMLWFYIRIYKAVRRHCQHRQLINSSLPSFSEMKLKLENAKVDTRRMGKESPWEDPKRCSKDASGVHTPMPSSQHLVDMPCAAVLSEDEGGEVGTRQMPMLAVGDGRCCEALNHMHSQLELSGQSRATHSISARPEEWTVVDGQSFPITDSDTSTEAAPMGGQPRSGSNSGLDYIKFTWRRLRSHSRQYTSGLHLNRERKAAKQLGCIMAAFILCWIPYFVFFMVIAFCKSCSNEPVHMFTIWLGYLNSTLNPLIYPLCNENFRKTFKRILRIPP
Muscarinic acetylcholine receptor M3 (Cavia porcellus), sequence (Q8VH26 1-587): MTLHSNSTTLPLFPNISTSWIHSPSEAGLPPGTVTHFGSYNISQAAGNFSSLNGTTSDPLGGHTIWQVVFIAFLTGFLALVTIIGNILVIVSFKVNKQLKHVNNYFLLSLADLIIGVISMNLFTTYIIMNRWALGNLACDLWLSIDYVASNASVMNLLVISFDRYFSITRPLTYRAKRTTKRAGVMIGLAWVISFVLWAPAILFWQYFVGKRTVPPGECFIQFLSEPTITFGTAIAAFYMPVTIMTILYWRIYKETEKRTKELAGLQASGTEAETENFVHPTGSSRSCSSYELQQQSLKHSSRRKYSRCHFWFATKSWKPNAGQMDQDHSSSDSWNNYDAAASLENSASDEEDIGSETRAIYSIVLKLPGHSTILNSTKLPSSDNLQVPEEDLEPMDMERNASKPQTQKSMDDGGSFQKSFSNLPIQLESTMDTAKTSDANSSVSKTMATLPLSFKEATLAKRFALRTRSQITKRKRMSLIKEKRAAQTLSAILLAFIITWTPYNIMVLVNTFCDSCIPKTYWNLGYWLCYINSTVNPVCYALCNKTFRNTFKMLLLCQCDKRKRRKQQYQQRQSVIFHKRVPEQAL
Serotonin 2 (5-HT2) receptor (Rattus norvegicus), sequence (P08909 whole entry, looked up): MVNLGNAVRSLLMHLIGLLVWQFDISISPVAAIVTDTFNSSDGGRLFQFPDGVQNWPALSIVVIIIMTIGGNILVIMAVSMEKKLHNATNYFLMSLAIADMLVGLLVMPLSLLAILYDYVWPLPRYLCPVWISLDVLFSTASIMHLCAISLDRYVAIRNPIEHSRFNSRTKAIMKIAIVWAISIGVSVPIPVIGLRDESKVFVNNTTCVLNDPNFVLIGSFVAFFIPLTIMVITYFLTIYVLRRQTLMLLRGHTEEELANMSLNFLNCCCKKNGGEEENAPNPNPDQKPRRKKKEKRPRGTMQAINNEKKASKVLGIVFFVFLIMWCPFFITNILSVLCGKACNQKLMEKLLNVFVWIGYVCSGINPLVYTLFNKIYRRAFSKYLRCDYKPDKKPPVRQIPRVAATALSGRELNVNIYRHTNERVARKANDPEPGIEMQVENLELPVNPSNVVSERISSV
Serotonin 2 (5-HT2) receptor (Rattus norvegicus), sequence (P14842 whole entry, looked up): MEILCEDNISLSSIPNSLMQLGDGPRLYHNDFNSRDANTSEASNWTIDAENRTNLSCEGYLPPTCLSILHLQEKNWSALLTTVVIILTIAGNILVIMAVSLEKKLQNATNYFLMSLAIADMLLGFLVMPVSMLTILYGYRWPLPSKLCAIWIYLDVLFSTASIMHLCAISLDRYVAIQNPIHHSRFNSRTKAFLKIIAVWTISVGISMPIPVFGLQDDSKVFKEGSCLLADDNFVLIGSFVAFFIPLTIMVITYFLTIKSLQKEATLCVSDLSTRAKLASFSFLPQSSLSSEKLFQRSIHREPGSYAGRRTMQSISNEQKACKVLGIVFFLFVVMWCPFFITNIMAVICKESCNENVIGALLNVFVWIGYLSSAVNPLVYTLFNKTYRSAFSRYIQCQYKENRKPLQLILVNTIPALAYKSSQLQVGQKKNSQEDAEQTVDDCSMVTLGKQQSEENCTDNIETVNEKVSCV
Serotonin 2 (5-HT2) receptor (Rattus norvegicus), sequence (P30994 whole entry, looked up): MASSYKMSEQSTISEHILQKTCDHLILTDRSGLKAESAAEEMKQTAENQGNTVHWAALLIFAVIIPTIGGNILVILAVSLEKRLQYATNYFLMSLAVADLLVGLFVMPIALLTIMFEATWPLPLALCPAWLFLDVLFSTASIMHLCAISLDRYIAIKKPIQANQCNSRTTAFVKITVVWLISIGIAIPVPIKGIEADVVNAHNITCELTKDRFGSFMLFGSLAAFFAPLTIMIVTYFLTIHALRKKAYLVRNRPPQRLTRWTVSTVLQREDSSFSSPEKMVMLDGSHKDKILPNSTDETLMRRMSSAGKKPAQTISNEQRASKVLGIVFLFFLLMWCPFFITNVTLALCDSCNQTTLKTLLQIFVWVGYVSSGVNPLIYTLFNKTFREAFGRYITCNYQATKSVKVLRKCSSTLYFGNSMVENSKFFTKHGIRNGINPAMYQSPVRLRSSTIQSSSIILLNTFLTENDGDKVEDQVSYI
Beta-1 adrenergic receptor (Cavia porcellus), sequence (B0FL73 1-467): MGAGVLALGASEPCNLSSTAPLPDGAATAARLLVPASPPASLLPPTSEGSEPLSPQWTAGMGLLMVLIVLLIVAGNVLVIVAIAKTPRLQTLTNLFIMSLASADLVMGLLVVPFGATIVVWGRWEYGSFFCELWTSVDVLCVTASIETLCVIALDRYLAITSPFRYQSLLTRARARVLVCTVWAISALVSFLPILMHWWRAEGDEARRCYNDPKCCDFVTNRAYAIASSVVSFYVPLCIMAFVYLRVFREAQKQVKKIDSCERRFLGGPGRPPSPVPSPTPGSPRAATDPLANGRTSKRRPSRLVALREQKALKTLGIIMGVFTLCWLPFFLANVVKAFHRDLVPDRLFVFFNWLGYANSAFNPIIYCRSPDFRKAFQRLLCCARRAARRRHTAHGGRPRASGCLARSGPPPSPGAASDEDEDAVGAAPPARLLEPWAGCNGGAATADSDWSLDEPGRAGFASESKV
Histamine H1 receptor, sequence (P31389 whole entry): as the sequence (P31389 whole entry) above

Row | Compound | pKB [1] | Relative potency [2] [%] | Relative potency [4] [%] | further results
1 | N#CN/C(=N\CCCNc1ccc(N=[N+]=[N-])cc1[N+](=O)[O-])NCCCCOc1cccc(CN2CCCCC2)c1 | 6.56 | 145 |  | 
2 | CNC(=C[N+](=O)[O-])NCCSCc1ccc(CN(C)C)o1 [RANITIDINE] | 7.2 | 631 |  | Ki (Histamine H2 receptor [3]): 53.7 nM
3 | N#CN/C(=N\CCNC(=O)c1ccccc1[N+](=O)[O-])NCCCCOc1cccc(CN2CCCCC2)c1 | 7.52 |  | 1318 | 
4 | N#CN=C(NCCCOc1cccc(CN2CCCCC2)c1)NCCNC(=O)c1ccc(N=[N+]=[N-])c(I)c1 |  |  |  | Kb (Histamine H2 receptor [5]): 155 nM
5 | N#CN/C(=N\CCNC(=O)CCc1ccccc1)NCCCOc1cccc(CN2CCCCC2)c1 | 6.27 |  | 74 | 
6 | Nc1ccc(C(=O)NCCCOc2cccc(CN3CCCCC3)c2)cc1 | 6.82 |  | 263 | 
7 | N#CN/C(=N\CCCCCNC(=O)c1ccccc1)NCCCOc1cccc(CN2CCCCC2)c1 | 6.58 |  | 151 | 
8 | CC(C)(C)OC(=O)Nc1ccc(CC(=O)NCC/N=C(\NC#N)NCCCCOc2cccc(CN3CCCCC3)c2)cc1 | 6.04 |  | 44 | 
9 | N#CN/C(=N\CCCNC(=O)c1ccc(N=[N+]=[N-])cc1)NCCCOc1cccc(CN2CCCCC2)c1 | 6.36 | 91 |  | 
10 | N#CN/C(=N\CCNc1ccc(N=[N+]=[N-])cc1[N+](=O)[O-])NCCCCOc1cccc(CN2CCCCC2)c1 |  | 1180 |  | pKB [6]: 7.47
11 | N#CN/C(=N\CCCOc1cccc(CN2CCCCC2)c1)NCC(O)CNC(=O)c1ccccc1 (stereo not given) |  |  | 813 | pKB [7]: 7.31
12 | N#CN/C(=N\CCOC(=O)c1ccccc1)NCCCOc1cccc(CN2CCCCC2)c1 | 7.64 |  | 1738 | 
13 | CC(C)(C)OC(=O)Nc1ccc(C(=O)NCC/N=C(\NC#N)NCCCOc2cccc(CN3CCCCC3)c2)cc1 |  |  | 295 | pKB [7]: 6.87
14 | N#CN/C(=N\CCNC(=O)c1ccc(N=[N+]=[N-])c(I)c1)NCCCOc1cccc(CN2CCCCC2)c1 |  | 257 |  | pKB [8]: 6.05; pKB [9]: 6.17; pKB [10]: 5.12; pKB [11]: 5.62; Slope [12]: 1.2; pKB [13]: 6.98; pKB [14]: 5.48
15 | N#CN/C(=N\CCNC(=O)c1ccc(N=[N+]=[N-])cc1)NCCCCOc1cccc(CN2CCCCC2)c1 |  | 1380 |  | pKB [6]: 7.54
16 | N#CN/C(=N\CCCCCCNC(=O)c1ccccc1)NCCCOc1cccc(CN2CCCCC2)c1 | 6.6 |  | 158 | 
17 | N#CN/C(=N\CCCNc1ccccc1[N+](=O)[O-])NCCCCOc1cccc(CN2CCCCC2)c1 | 7.85 | 2820 |  | 
18 | N#CN/C(=N\CCCNC(=O)c1ccccc1)NCCCCOc1cccc(CN2CCCCC2)c1 | 6.6 |  | 158 | 
19 | N#CN/C(=N\CCNC(=O)c1ccncc1)NCCCOc1cccc(CN2CCCCC2)c1 | 6.89 |  | 309 | 
20 | N#CN/C(=N\CCNC(=O)c1cccc(N)c1)NCCCOc1cccc(CN2CCCCC2)c1 |  |  | 776 | pKB [7]: 7.29
21 | N#CN/C(=N\CCCCNC(=O)c1ccccc1)NCCCOc1cccc(CN2CCCCC2)c1 | 6.81 |  | 257 | 
22 | O=C(NCCCOc1cccc(CN2CCCCC2)c1)NCCNC(=O)c1ccccc1 | 6.1 |  | 50 | 
23 | N#CN/C(=N\CCNC(=O)c1cc(I)c(N)c(I)c1)NCCCCOc1cccc(CN2CCCCC2)c1 |  | 2880 |  | pKB [7]: 7.86
24 | N#CN/C(=N\CCNS(=O)(=O)c1ccccc1)NCCCCOc1cccc(CN2CCCCC2)c1 | 7.28 |  | 759 | 
25 | N#CN/C(=N\CCNC(=O)c1ccc(N=[N+]=[N-])cc1)NCCCOc1cccc(CN2CCCCC2)c1 | 7.9 | 3160 |  | 

Row | Compound | pKB [1] | Relative potency [2] [%] | Relative potency [4] [%] | further results
26 | N#CN/C(=N\CCNC(=O)c1ccccc1)NCCCCOc1cccc(CN2CCCCC2)c1 | 7.67 |  | 1862 | 
27 | N#CN/C(=N\CCNC(=O)Cc1ccccc1)NCCCOc1cccc(CN2CCCCC2)c1 | 6.93 |  | 339 | 
28 | CN/C(=N\CCSCc1nc[nH]c1C)NC#N | 6.4 |  |  | 
29 | N#CN=C(NCCCOc1cccc(CN2CCCCC2)c1)NCCNC(=O)c1ccc(N)c(I)c1 |  |  |  | Ki (Histamine H2 receptor [3]): 0.708 nM; Kb (Histamine H2 receptor [5]): 27.5 nM
30 | N#CN/C(=N\CCNC(=O)c1cccc(I)c1)NCCCCOc1cccc(CN2CCCCC2)c1 | 6.56 |  |  | Ki (Histamine H2 receptor [15]): 5.25 nM; Relative potency [16]: 145%; pKB [17]: 5.59; pKB [18]: 6.15
31 | N#CN/C(=N\CCCNc1ccccc1[N+](=O)[O-])NCCCOc1cccc(CN2CCCCC2)c1 |  | 1320 |  | pKB [19]: 7.52
32 | N#CN/C(=N\CCCCNC(=O)c1ccc(N)cc1)NCCCOc1cccc(CN2CCCCC2)c1 | 6.31 |  | 81 | 
33 | N#CN/C(=N\CCNC(=O)c1ccc(N)cc1)NCCCCOc1cccc(CN2CCCCC2)c1 |  |  | 589 | pKB [6]: 7.17
34 | Cc1ccc(S(=O)(=O)NCC/N=C(\NC#N)NCCCCOc2cccc(CN3CCCCC3)c2)cc1 | 7.29 |  | 776 | 
35 | Cc1ccc(S(=O)(=O)NCC/N=C(\NC#N)NCCCOc2cccc(CN3CCCCC3)c2)cc1 | 6.13 |  | 54 | 
36 | N#CN/C(=N\CCNC(=O)CCCc1ccccc1)NCCCOc1cccc(CN2CCCCC2)c1 | 6.45 |  | 112 | 
37 | N#CN/C(=N\CCCNC(=O)c1ccccc1)NCCCOc1cccc(CN2CCCCC2)c1 |  |  | 550 | pKB [6]: 7.14
38 | N#CN/C(=N\CCCNC(=O)c1ccc(N=[N+]=[N-])cc1)NCCCCOc1cccc(CN2CCCCC2)c1 |  | 170 |  | pKB [6]: 6.63
39 | N#CN/C(=N\CCNS(=O)(=O)c1ccccc1)NCCCOc1cccc(CN2CCCCC2)c1 |  |  | 186 | pKB [7]: 6.67
40 | N#CN/C(=N\CCCOc1cccc(CN2CCCCC2)c1)NCC(O)CNc1ccccc1[N+](=O)[O-] (stereo not given) |  | 871 |  | pKB [19]: 7.34
41 | N#CN/C(=N\CCNC(=O)c1ccccc1)NCCCOc1cccc(CN2CCCCC2)c1 |  |  | 2630 | pKB [6]: 7.82
42 | C/N=C(/NC#N)NCCSCc1csc(NC(=N)N)n1 | 7.8 |  |  | 
43 | N#CN/C(=N\CCNc1ccc(N=[N+]=[N-])cc1[N+](=O)[O-])NCCCOc1cccc(CN2CCCCC2)c1 | 7.39 | 977 |  | 
44 | N#CN=C(NCCCOc1cccc(CN2CCCCC2)c1)NCCNC(=O)c1cccc(I)c1 |  |  |  | Kb (Histamine H1 receptor): 2240 nM; Ki (Histamine H2 receptor [15]): 2.63 nM
45 | Nc1ccc(C(=O)NCCNC(=O)NCCCOc2cccc(CN3CCCCC3)c2)cc1 | 7.23 |  | 676 | 
46 | N#CN/C(=N\CCN)NCCCOc1cccc(CN2CCCCC2)c1 |  |  | 36 | pKB [20]: 5.95
47 | N#CN/C(=N\CCNC(=O)c1ccc(N)c(I)c1)NCCCCOc1cccc(CN2CCCCC2)c1 |  | 891 |  | pKB [6]: 7.35
48 | N#CN/C(=N\CCCNc1ccc(N=[N+]=[N-])cc1[N+](=O)[O-])NCCCOc1cccc(CN2CCCCC2)c1 |  | 245 |  | pKB [6]: 6.79
49 | N#CN/C(=N\CCCNC(=O)CCc1ccccc1)NCCCOc1cccc(CN2CCCCC2)c1 | 6.07 |  | 47 | 
